# Assay results collected from several papers.
# Compare with care: the assays were run in different laboratories.
# ABL1 T315I non-phosphorylated: Tyrosine-protein kinase ABL1, non-phosphorylated (ABL1, Homo sapiens, UniProt P00519, T315I)
# ABL1 non-phosphorylated: Tyrosine-protein kinase ABL1, non-phosphorylated (ABL1, Homo sapiens, UniProt P00519)
# ABL1 F317I phosphorylated: Tyrosine-protein kinase ABL1, phosphorylated (ABL1, Homo sapiens, UniProt P00519, F317I)
# ABL1 Q252H: Tyrosine-protein kinase ABL1 (ABL1, Homo sapiens, UniProt P00519, Q252H)
# ABL1 phosphorylated: Tyrosine-protein kinase ABL1, phosphorylated (ABL1, Homo sapiens, UniProt P00519)
# ABL1 Q252H phosphorylated: Tyrosine-protein kinase ABL1, phosphorylated (ABL1, Homo sapiens, UniProt P00519, Q252H)
# ABL1 F317L phosphorylated: Tyrosine-protein kinase ABL1, phosphorylated (ABL1, Homo sapiens, UniProt P00519, F317L)
# ABL1 F317L: Tyrosine-protein kinase ABL1 (ABL1, Homo sapiens, UniProt P00519, F317L)
SMILES,target,assay,setting,remaining binding
CCN1CCN(Cc2ccc(C(=O)Nc3ccc(C)c(Oc4ccc5c(c4)CC(=O)N5)c3)cc2C(F)(F)F)CC1,ABL1 T315I non-phosphorylated,"binding, competition with immobilised ligand",1 µM,16%
O=C(c1ccc(Nc2nccc(-c3cc4ccccc4s3)n2)cc1)N1CCC(N2CCCC2)CC1,"Tyrosine-protein kinase ABL1, non-phosphorylated (ABL1, Homo sapiens, UniProt P00519, F317L)","binding, competition with immobilised ligand",1 µM,78%
COc1cnc(Nc2cccc(S(N)(=O)=O)c2)nc1N1CCN(c2ccccc2)C(=O)C1,ABL1 non-phosphorylated,"binding, competition with immobilised ligand",1 µM,77%
O=C(NCC1CCOCC1)c1n[nH]cc1NC(=O)c1c(F)cccc1F,ABL1 F317I phosphorylated,"binding, competition with immobilised ligand",1 µM,84%
Cc1cnn2ncc(-c3ccnc(N(C)C)n3)c2c1,"Tyrosine-protein kinase ABL1 (ABL1, Homo sapiens, UniProt P00519, M351T)",binding,1 µM,91%
O=C(NS(=O)(=O)c1ccc(NCC2CCOCC2)c([N+](=O)[O-])c1)c1ccc(N2CCN(Cc3ccc(C(F)(F)F)cc3-c3ccc(Cl)cc3)CC2)cc1Oc1cnc2[nH]ccc2c1,"Tyrosine-protein kinase ABL1, phosphorylated (ABL1, Homo sapiens, UniProt P00519, H396P)","cell-free assay, competition with immobilised ligand",1 µM,92%
O=C(Nc1c[nH]nc1C(=O)NC1CCNCC1)c1cc(F)cc(F)c1,"Tyrosine-protein kinase ABL1, non-phosphorylated (ABL1, Homo sapiens, UniProt P00519, Q252H)","binding, competition with immobilised ligand",1 µM,100%
CC(C)(C)c1ccc(-c2nc(CBr)nn2-c2cccc(O)c2)cc1,ABL1 non-phosphorylated,"cell-free assay, competition with immobilised ligand",10 µM,82%
CC1CCCN1c1nccc(-c2cnn3ncccc23)n1 (stereo not drawn),ABL1 Q252H,binding,1 µM,97%
CN1CCN(c2ccc(Nc3nccc(-c4ccccc4)n3)cc2C(F)(F)F)CC1,"Tyrosine-protein kinase ABL1 (ABL1, Homo sapiens, UniProt P00519, E255K)",binding,10 µM,22%
O=C(NCc1ncc(C(F)(F)F)cc1Cl)c1ccc2c(c1)C1(CCS(=O)(=O)CC1)[C@H](C1CC1)N2S(=O)(=O)c1ccc(F)cc1,ABL1 phosphorylated,"cell-free assay, competition with immobilised ligand",1 µM,71%
F[C@@H]1CCN(c2nccc(-c3cnn4ncccc34)n2)C1,ABL1 phosphorylated,binding,1 µM,79%
COc1ncc2cc3ccccc3nc2c1C#N,ABL1 F317I phosphorylated,"cell-free assay, competition with immobilised ligand",5 µM,100%
O=C(c1ccc(Nc2ncc(Cl)c(-c3cc4ccccc4s3)n2)cc1)N1CCC(N2CCCC2)CC1,"Tyrosine-protein kinase ABL1, non-phosphorylated (ABL1, Homo sapiens, UniProt P00519, H396P)","binding, competition with immobilised ligand",1 µM,1.8%
c1cncc(-c2cccc(Nc3nccc(NC4CCCCC4)n3)c2)c1,"Tyrosine-protein kinase ABL1, non-phosphorylated (ABL1, Homo sapiens, UniProt P00519, F317I)","binding, competition with immobilised ligand",10 µM,100%
Cc1cnc(Nc2ccc(C(=O)N3CCC(N4CCCC4)CC3)cc2)nc1-c1cc2ccccc2s1,ABL1 non-phosphorylated,"binding, competition with immobilised ligand",1 µM,2.7%
C=CC(=O)N1CCC(C(=O)NCC(=O)N2CCN(c3nc(-c4cnc(N)nc4C(F)F)nc(N4CCOCC4)n3)CC2)CC1,ABL1 non-phosphorylated,"binding, competition with immobilised ligand",1 µM,80%
N#Cc1ccccc1CSc1nnc2c(n1)[nH]c1ccccc12,"Tyrosine-protein kinase ABL1, phosphorylated (ABL1, Homo sapiens, UniProt P00519, T315I)","binding, competition with immobilised ligand",10 µM,92%
O=C(c1ccc(Nc2ncc(Cl)c(-c3ccc(Cl)s3)n2)cc1)N1CCC(N2CCCC2)CC1,ABL1 T315I non-phosphorylated,"binding, competition with immobilised ligand",1 µM,0%
CNC(=O)[C@@H]1CC[C@@H](n2c(-c3ccc4cnccc4c3)nc3ccc(C(=O)NCc4cccc(C(N)=O)c4)cc32)C1,ABL1 phosphorylated,"binding, competition with immobilised ligand",1 µM,90%
C[C@@H](c1ccc(-n2cnc3c(N)ncnc32)cc1)N1CCc2nn(C)c(Cc3ccccc3)c2C1=O,ABL1 T315I non-phosphorylated,"binding, competition with immobilised ligand",0.1 µM,33%
Nc1ncc2c(n1)-c1c([nH]c3ccc(C#CC4CC4)cc13)CCCC2,ABL1 Q252H phosphorylated,"binding, competition with immobilised ligand",1 µM,94%
O=C(NCCCN1CCOCC1)c1ccc(Nc2ncc(Cl)c(-c3ccc(Cl)s3)n2)cc1,ABL1 F317L phosphorylated,"binding, competition with immobilised ligand",1 µM,80%
COCCOc1nc(-c2ccc(Cl)nc2)nc2c1CN(C(=O)c1ncn3ccccc13)CC2,"Tyrosine-protein kinase ABL1, phosphorylated (ABL1, Homo sapiens, UniProt P00519, E255K)","binding, competition with immobilised ligand",0.1 µM,100%
C[C@H]1CCN(c2nccc(-c3cnn4ncccc34)n2)C1,ABL1 F317L,binding,1 µM,82%
COc1cc(-c2cn(C3CCc4c(F)cccc4N(CC(F)(F)F)C3=O)nn2)ccc1-n1cnc(C)c1 (stereo not drawn),ABL1 Q252H phosphorylated,"cell-free assay, competition with immobilised ligand",1 µM,100%
COc1ccnn2ncc(-c3ccnc(N(C)C)n3)c12,ABL1 Q252H,binding,1 µM,82%
COc1cc(-c2cn(C3CCc4ccccc4N(CC(F)(F)F)C3=O)nn2)ccc1-n1ccc(C)n1 (stereo not drawn),"Tyrosine-protein kinase ABL1, phosphorylated (ABL1, Homo sapiens, UniProt P00519, Y253F)","cell-free assay, competition with immobilised ligand",1 µM,87%
CN(CCCC(F)(F)F)c1nccc(-c2cnn3ncccc23)n1,"Tyrosine-protein kinase ABL1 (ABL1, Homo sapiens, UniProt P00519, H396P)",binding,1 µM,95%
Cc1nc(Cc2cccc(C(F)(F)F)c2)sc1-c1ccc(C(N)=O)nc1,ABL1 Q252H phosphorylated,"cell-free assay, competition with immobilised ligand",1 µM,100%
N[C@@H]1CCN(c2nccc(-c3cnn4ncccc34)n2)C1,"Tyrosine-protein kinase ABL1 (ABL1, Homo sapiens, UniProt P00519, Y253F)",binding,1 µM,62%
CC(=O)Nc1c(C(C)=O)c(=O)n(C)c2nc(-c3ccc(Cl)cc3Cl)c(-c3ccc(Cl)cc3)cc12,ABL1 F317L phosphorylated,"cell-free assay, competition with immobilised ligand",1 µM,100%
COc1cnc(Nc2cccc(S(N)(=O)=O)c2)nc1N1CCN(c2ccccc2)CC1,ABL1 Q252H phosphorylated,"binding, competition with immobilised ligand",1 µM,72%
O=C(NCCCN1CCOCC1)c1ccc(Nc2nccc(-c3cc4ccccc4s3)n2)cc1,"Tyrosine-protein kinase ABL1, phosphorylated (ABL1, Homo sapiens, UniProt P00519, M351T)","binding, competition with immobilised ligand",1 µM,49%
c1cnn2ncc(-c3ccnc(N4CCC45COC5)n3)c2c1,ABL1 F317L,binding,1 µM,53%
CCOCCn1cc(C(=O)Nc2ccc(-n3nc(-c4cccnc4)cc3C(F)(F)F)cn2)ccc1=O,ABL1 Q252H phosphorylated,"cell-free assay, competition with immobilised ligand",1 µM,73%
